Converted amounts (≈) assume the structure as drawn.
What was measured:
Candida = experiment: Antifungal activity against Candida sp. by microdilution assay; assay type: functional
Method in brief: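 Broth microdilution per NCCLS guidelines in RPMI 1640 (L-glutamine, MOPS, no bicarbonate). An 8 mM stock in DMSO/methanol (1:10) was serially diluted twofold in medium; NONOate sodium salts were diluted in 0.1 M NaOH, with only the final step in medium, used at once. Final inoculum 6×10^3 CFU/mL, 30 °C, 24 h. MIC read nephelometrically as the lowest dilution with no visible growth.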

[1] = system: Sporobolomyces salmonicolor; experiment: Ratio of MIC for drug to ketoconazole against Sporobolomyces salmonicolor; assay type: functional
Method in brief: (§1)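 FIC is calculated as the MIC of the test compound divided by the MIC of ketoconazole. Both MICs come from 24 h NCCLS broth microdilution in RPMI 1640/MOPS, starting from an 8 mM stock in twofold dilutions, at 6×10^3 CFU/mL. Incubation is at 37 °C for A. fumigatus and A. terreus and at 30 °C for the other strains.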

Candida albicans [2] = experiment: Antifungal activity against Candida albicans after 24 hrs by broth microdilution method; assay type: functional
Method in brief: (§2)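 Broth microdilution per NCCLS in RPMI 1640 (L-glutamine, MOPS, no bicarbonate). An 8 mM stock in DMSO/methanol 1:10 is serially diluted twofold; NONOate salts go through 0.1 M NaOH, with only the last step in medium. Inoculum is 6×10^3 CFU/mL final. A. fumigatus and A. terreus are incubated 24 h at 37 °C; others at 30 °C. MIC is the lowest dilution without visible growth, read nephelometrically.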

Aspergillus fumigatus [3] = experiment: Ratio of MIC for drug to ketoconazole against Aspergillus fumigatus; assay type: functional; method in brief: as §1
Fusarium oxysporum [4] = experiment: Ratio of MIC for drug to ketoconazole against Fusarium oxysporum; assay type: functional
Fusarium oxysporum [5] = experiment: Antifungal activity against Fusarium oxysporum after 24 hrs by agar diffusion method
Aspergillus terreus [6] = experiment: Ratio of MIC for drug to ketoconazole against Aspergillus terreus; assay type: functional; method in brief: as §1
Aspergillus niger [7] = experiment: Antifungal activity against Aspergillus niger after 24 hrs by broth microdilution method; assay type: functional; method in brief: as §2
Aspergillus niger [8] = experiment: Ratio of MIC for drug to ketoconazole against Aspergillus niger; assay type: functional; method in brief: as §1
Nakaseomyces glabratus [9] = experiment: Antifungal activity against Candida glabrata after 24 hrs by broth microdilution method; assay type: functional; method in brief: as §2
Nakaseomyces glabratus [10] = experiment: Ratio of MIC for drug to ketoconazole against Candida glabrata; assay type: functional; method in brief: as §1
Penicillium chrysogenum [11] = experiment: Ratio of MIC for drug to ketoconazole against Penicillium notatum; assay type: functional; method in brief: as §1
Aspergillus fumigatus [12] = experiment: Antifungal activity against Aspergillus fumigatus after 24 hrs by broth microdilution method; assay type: functional; method in brief: as §2
Penicillium chrysogenum [13] = experiment: Antifungal activity against Penicillium notatum after 24 hrs by broth microdilution method; assay type: functional; method in brief: as §2
[14] = system: Sporobolomyces salmonicolor; experiment: Antifungal activity against Sporobolomyces salmonicolor after 24 hrs by broth microdilution method; assay type: functional; method in brief: as §2
Aspergillus terreus [15] = experiment: Antifungal activity against Aspergillus terreus after 24 hrs by broth microdilution method; assay type: functional; method in brief: as §2
Candida albicans [16] = experiment: Ratio of MIC for drug to ketoconazole against Candida albicans; assay type: functional; method in brief: as §1
[17] = Chemical stability of compound assessed as half life of nitric oxide release at pH 7.4; assay type: physicochemical; conditions: buffer

| Compound | MIC (Candida) [µg/mL] | Ratio [1] | MIC (Candida albicans [2]) [µM] | Ratio (Aspergillus fumigatus [3]) | Ratio (Fusarium oxysporum [4]) | MIC (Fusarium oxysporum [5]) [µM] | Ratio (Aspergillus terreus [6]) | MIC (Aspergillus niger [7]) [µM] | Ratio (Aspergillus niger [8]) | MIC (Nakaseomyces glabratus [9]) [µM] | Ratio (Nakaseomyces glabratus [10]) | Ratio (Penicillium chrysogenum [11]) | MIC (Aspergillus fumigatus [12]) [µM] | MIC (Penicillium chrysogenum [13]) [µM] | MIC [14] [µM] | MIC (Aspergillus terreus [15]) [µM] | Ratio (Candida albicans [16]) | t1/2 [17] [min] |
| --- | --- | --- | --- | --- | --- | --- | --- | --- | --- | --- | --- | --- | --- | --- | --- | --- | --- | --- |
| NCCCN(CCCN)N(O)N=O | 5000 (≈ 26.1 mM) | – | – | – | – | – | – | – | – | – | – | – | – | – | – | – | – | – |
| NCCN(CCN)/[N+]([O-])=N/O | 2000 (≈ 12.3 mM) | – | – | – | – | – | – | – | – | – | – | – | – | – | – | – | – | – |
| Clc1ccc([C@@]2(Cn3ccnc3)OC[C@H](COc3ccc(N4CCNCC4)cc3)O2)c(Cl)c1 | – | 16 | 25 (≈ 12.2 µg/mL) | 32 | 4 | 2000 (≈ 979 µg/mL) | 64 | 2000 (≈ 979 µg/mL) | 32 | 50 (≈ 24.5 µg/mL) | 4 | 31.25 | 2000 (≈ 979 µg/mL) | 250 (≈ 122 µg/mL) | 25 (≈ 12.2 µg/mL) | 2000 (≈ 979 µg/mL) | 1 | – |
| O=C(CO/N=[N+](\[O-])N1CCCC1)N1CCN(c2ccccc2)CC1 | – | – | > 2000 | – | – | > 2000 | – | > 2000 | – | > 2000 | – | – | > 2000 | > 2000 | > 2000 | > 2000 | – | – |
| CC(C)(CO[N+](=O)[O-])C(=O)N1CCN(c2ccccc2)CC1 | – | – | > 2000 | – | – | > 2000 | – | > 2000 | – | > 2000 | – | – | > 2000 | > 2000 | > 2000 | > 2000 | – | – |
| O=C(CO[N+](=O)[O-])N1CCN(c2ccccc2)CC1 | – | – | > 2000 | – | – | > 2000 | – | > 2000 | – | > 2000 | – | – | > 2000 | > 2000 | > 2000 | > 2000 | – | – |
| O=[N+]([O-])OCCN1CCN(c2ccccc2)CC1 | – | – | > 2000 | – | – | > 2000 | – | > 2000 | – | > 2000 | – | – | > 2000 | > 2000 | > 2000 | > 2000 | – | – |
| [O-]/[N+](=N\O)N1CCN(c2ccccc2)CC1 | – | – | > 2000 | – | – | > 2000 | – | > 2000 | – | > 2000 | – | – | > 2000 | > 2000 | > 2000 | > 2000 | – | – |
| CCO/N=[N+](\[O-])N1CCN(c2ccccc2)CC1 | – | – | > 2000 | – | – | > 2000 | – | > 2000 | – | > 2000 | – | – | > 2000 | > 2000 | > 2000 | > 2000 | – | – |
| COCO/N=[N+](\[O-])N1CCN(c2ccccc2)CC1 | – | – | > 2000 | – | – | > 2000 | – | > 2000 | – | > 2000 | – | – | > 2000 | > 2000 | > 2000 | > 2000 | – | – |
| O=C(CO[N+](=O)[O-])N1CCN(c2ccc(OC[C@H]3CO[C@](Cn4ccnc4)(c4ccc(Cl)cc4Cl)O3)cc2)CC1 | – | 0.1 | 25 (≈ 14.8 µg/mL) | 0.4 | 0.2 | 100 (≈ 59.2 µg/mL) | 0.4 | 12.5 (≈ 7.41 µg/mL) | 0.2 | 1.56 (≈ 0.924 µg/mL) | 0.12 | 0.31 | 25 (≈ 14.8 µg/mL) | 2.5 (≈ 1.48 µg/mL) | 0.16 (≈ 0.0948 µg/mL) | 12.5 (≈ 7.41 µg/mL) | 1 | – |
| O=[N+]([O-])OCCN1CCN(c2ccc(OC[C@H]3CO[C@](Cn4ccnc4)(c4ccc(Cl)cc4Cl)O3)cc2)CC1 | – | 10 | 12.5 (≈ 7.23 µg/mL) | 16 | 2 | 1000 (≈ 578 µg/mL) | 32 | 250 (≈ 145 µg/mL) | 4 | 6.25 (≈ 3.62 µg/mL) | 0.5 | 7.81 | 1000 (≈ 578 µg/mL) | 62.5 (≈ 36.2 µg/mL) | 15.6 (≈ 9.02 µg/mL) | 1000 (≈ 578 µg/mL) | 0.5 | – |
| [Na+].[O-]/N=[N+](\[O-])N1CCN(c2ccc(OC[C@H]3CO[C@](Cn4ccnc4)(c4ccc(Cl)cc4Cl)O3)cc2)CC1 | – | 0.8 | 100 | 3.2 | 0.4 | 200 | 3.2 | 100 | 1.6 | 12.5 | 1 | 2.5 | 200 | 20 | 1.25 | 100 | 4 | 4.5 |
| CCO/N=[N+](\[O-])N1CCN(c2ccc(OC[C@H]3CO[C@](Cn4ccnc4)(c4ccc(Cl)cc4Cl)O3)cc2)CC1 | – | 0.1 | 50 (≈ 28.9 µg/mL) | 0.2 | 0.1 | 50 (≈ 28.9 µg/mL) | 0.1 | 1.56 (≈ 0.901 µg/mL) | 0.025 | 3.13 (≈ 1.81 µg/mL) | 0.25 | 0.16 | 12.5 (≈ 7.22 µg/mL) | 1.25 (≈ 0.722 µg/mL) | 0.16 (≈ 0.0924 µg/mL) | 3.13 (≈ 1.81 µg/mL) | 2 | – |
| COCO/N=[N+](\[O-])N1CCN(c2ccc(OC[C@H]3CO[C@](Cn4ccnc4)(c4ccc(Cl)cc4Cl)O3)cc2)CC1 | – | 1.3 | 25 (≈ 14.8 µg/mL) | 0.13 | 0.5 | 250 (≈ 148 µg/mL) | 0.26 | 4 (≈ 2.37 µg/mL) | 0.06 | 3.13 (≈ 1.86 µg/mL) | 0.25 | 0.2 | 8 (≈ 4.75 µg/mL) | 1.56 (≈ 0.926 µg/mL) | 2 (≈ 1.19 µg/mL) | 8 (≈ 4.75 µg/mL) | 1 | – |
| O=C(CO/N=[N+](\[O-])N1CCCC1)N1CCN(c2ccc(OC[C@H]3CO[C@](Cn4ccnc4)(c4ccc(Cl)cc4Cl)O3)cc2)CC1 | – | 1.3 | 25 (≈ 16.5 µg/mL) | 2 | 2 | 1000 (≈ 661 µg/mL) | 2 | 62.5 (≈ 41.3 µg/mL) | 1 | 12.5 (≈ 8.26 µg/mL) | 1 | 1 | 125 (≈ 82.6 µg/mL) | 8 (≈ 5.28 µg/mL) | 2 (≈ 1.32 µg/mL) | 62.5 (≈ 41.3 µg/mL) | 1 | – |
| CC(C)(CO[N+](=O)[O-])C(=O)N1CCN(c2ccc(OC[C@H]3CO[C@](Cn4ccnc4)(c4ccc(Cl)cc4Cl)O3)cc2)CC1 | – | 0.38 | 6.25 (≈ 3.97 µg/mL) | 0.05 | 0.05 | 25 (≈ 15.9 µg/mL) | 0.05 | 1.56 (≈ 0.99 µg/mL) | 0.025 | 3.13 (≈ 1.99 µg/mL) | 0.25 | 1 | 3.13 (≈ 1.99 µg/mL) | 8 (≈ 5.08 µg/mL) | 0.6 (≈ 0.381 µg/mL) | 1.56 (≈ 0.99 µg/mL) | 0.25 | – |
| CC(=O)N1CCN(c2ccc(OCC3COC(Cn4ccnc4)(c4ccc(Cl)cc4Cl)O3)cc2)CC1 (stereo not drawn) [KETOCONAZOLE] | – | – | 25 (≈ 13.3 µg/mL) | – | – | 500 (≈ 266 µg/mL) | – | 62.5 (≈ 33.2 µg/mL) | – | 12.5 (≈ 6.64 µg/mL) | – | – | 62.5 (≈ 33.2 µg/mL) | 8 (≈ 4.25 µg/mL) | 1.56 (≈ 0.829 µg/mL) | 31.2 (≈ 16.6 µg/mL) | – | – |
| c1ccc(N2CCNCC2)cc1 [PHENYLPIPERAZINE] | – | – | > 2000 | – | – | > 2000 | – | > 2000 | – | > 2000 | – | – | > 2000 | > 2000 | > 2000 | > 2000 | – | – |

Reference: ChEMBL document CHEMBL1140048, “NO-donors. Part 17: Synthesis and antimicrobial activity of novel ketoconazole-NO-donor hybrid compounds” (Bioorg Med Chem, 2008)
